# Laboratory results as given in ChEMBL document CHEMBL4184083, “Design, synthesis and biological evaluation of glutamic acid derivatives as anti-oxidant and anti-inflammatory agents” (Bioorg Med Chem Lett, 2018).
# Active and inactive are the calls of the source. The calls are words filed in the database; no cut-off is given here.
# Key:
# [1] = Antioxidant activity assessed as DPPH radical scavenging activity incubated under dark condition for 30 mins by spectrophotometric analysis; format: functional
# Procedure, shortened: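 DPPH radical reduction (violet to colorless in ethanol) monitored spectrophotometrically; ascorbic acid run as reference; IC50 reported in µg/ml.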
# [2] = Chemical stability of the compound assessed as parent compound remaining at 1 mg/ml measured after 1 day at 45 degC by HPLC method (reference value: 100%); format: physicochemical; settings: read-out: Stability
# Procedure, shortened: (§1)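 Sample dissolved at 1 mg in 1 mL distilled water, stored at 45 °C and analysed by HPLC at intervals up to 28 days; remaining amount expressed relative to day-0 HPLC peak area set as 100%.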
# [3] = Chemical stability of the compound assessed as parent compound remaining at 1 mg/ml measured after 14 days at 45 degC by HPLC method (reference value: 100%); format: physicochemical; settings: read-out: Stability; procedure, shortened: as §1
# [4] = tested on: RAW264.7; test: Cytotoxicity against mouse RAW264.7 cells assessed as decrease in cell viability at 100 ug/ml after 24 hrs by WST-1 assay; format: cell-based; settings: raw264.7, 24 h
# [5] = Chemical stability of the compound assessed as parent compound remaining at 1 mg/ml measured after 7 days at 45 degC by HPLC method (reference value: 100%); format: physicochemical; settings: read-out: Stability; procedure, shortened: as §1
# [6] = Chemical stability of the compound assessed as parent compound remaining at 1 mg/ml measured after 28 days at 45 degC by HPLC method (reference value: 100%); format: physicochemical; settings: read-out: Stability; procedure, shortened: as §1
# [7] = Chemical stability of the compound assessed as parent compound remaining at 1 mg/ml measured after 21 days at 45 degC by HPLC method (reference value: 100%); format: physicochemical; settings: read-out: Stability; procedure, shortened: as §1
# [8] = species on record: Danio rerio; test: Effect on neutrophil recruitment to wounded tail fin in Tg(mpx:GFP) zebrafish larvae at 10 to 50 ug/ml measured after 6 hrs; format: ADME, organism-based
# [9] = tested on: Danio rerio; test: Antiinflammatory activity in Tg(mpx:GFP) zebrafish larvae assessed as decrease in neutrophil recruitment to wounded tail fin at 10 to 50 ug/ml dosed 4 hrs post amputation measured after 6 hrs; format: functional, organism-based
# [10] = tested on: RAW264.7; test: Antiinflammatory activity in mouse RAW264.7 cells assessed as inhibition of LPS-induced nitric oxide production after 24 hrs by Griess reagent based assay; format: functional, cell-based
# Procedure, shortened: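 RAW264.7 mouse macrophages co-treated with LPS (0.3 μg/mL) plus the test agent at a range of concentrations; NO output quantified as nitrite accumulated in culture medium after 24 h incubation.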
structure (smiles),measurement,setting,value
N[C@@H](CCC(=O)NNc1ccc(O)cc1O)C(=O)O,IC50,[1],28.01 mg/L
N[C@@H](CCC(=O)NNc1ccc(F)cc1)C(=O)O,IC50,[1],13.77 mg/L
CCc1ccccc1NNC(=O)CC[C@H](N)C(=O)O,IC50,[1],17.14 mg/L
O=C1O[C@H]([C@@H](O)CO)C(O)=C1O [ASCORBIC ACID],IC50,[1],17.38 mg/L
N[C@@H](CCC(=O)NNc1ccccc1F)C(=O)O,IC50,[1],10.86 mg/L
N[C@@H](CCC(=O)Nc1ccccc1O)C(=O)O,IC50,[1],162.42 mg/L
N[C@@H](CCC(=O)NNc1cccc(F)c1)C(=O)O,IC50,[1],11.44 mg/L
N[C@@H](CCC(=O)NNc1cccc(O)c1)C(=O)O,IC50,[1],10.67 mg/L
O=C(CC[C@H](NC(=O)OCc1ccccc1)C(=O)OCc1ccccc1)NNc1ccccc1OCc1ccccc1,IC50,[1],44.98 mg/L
Cc1ccccc1NNC(=O)CC[C@H](N)C(=O)O,"remaining at 24 h, 1 mg/ml",[2],82.3%
same,"remaining at 336 h, 1 mg/ml",[3],56.7%
same,Activity,[4],Non-Toxic
same,IC50,[1],6.24 mg/L
same,"remaining at 168 h, 1 mg/ml",[5],73.8%
Cc1cccc(NNC(=O)CC[C@H](N)C(=O)O)c1,IC50,[1],10.1 mg/L
CS(=O)(=O)c1ccc(NNC(=O)CC[C@H](N)C(=O)O)cc1,"remaining at 24 h, 1 mg/ml",[2],100%
same,"remaining at 672 h, 1 mg/ml",[6],70.7%
same,"remaining at 336 h, 1 mg/ml",[3],85.5%
same,IC50,[1],9.57 mg/L
same,"remaining at 504 h, 1 mg/ml",[7],79.2%
same,"remaining at 168 h, 1 mg/ml",[5],94.6%
Cc1ccc(NNC(=O)CC[C@H](N)C(=O)O)cc1,"remaining at 24 h, 1 mg/ml",[2],85.1%
same,"remaining at 672 h, 1 mg/ml",[6],50.4%
same,"remaining at 336 h, 1 mg/ml",[3],72.2%
same,Activity,[4],Non-Toxic
same,IC50,[1],9.99 mg/L
same,"remaining at 504 h, 1 mg/ml",[7],58.1%
same,"remaining at 168 h, 1 mg/ml",[5],82%
Cl.NC(CCC(=O)O)C(=O)NNc1ccccc1O (configuration not stated),IC50,[1],37.19 mg/L
CS(=O)(=O)c1ccc(NNC(=O)CC[C@H](N)C(=O)O)c(F)c1,"remaining at 24 h, 1 mg/ml",[2],99.4%
same,"remaining at 672 h, 1 mg/ml",[6],87.2%
same,Activity,[8],Non-Toxic
same,Activity,[9],Active
same,"remaining at 336 h, 1 mg/ml",[3],87%
same,Activity,[4],Non-Toxic
same,inhibition,[10],Dose-dependent effect
same,IC50,[1],8.72 mg/L
same,"remaining at 504 h, 1 mg/ml",[7],88.8%
same,"remaining at 168 h, 1 mg/ml",[5],95%
Cc1ccc(NNC(=O)CC[C@H](N)C(=O)O)c(C)c1,IC50,[1],15.75 mg/L
N[C@@H](CCC(=O)NNc1cc(O)cc(O)c1)C(=O)O,IC50,[1],316.86 mg/L
N[C@@H](CCC(=O)NNc1ccccc1O)C(=O)O,"remaining at 24 h, 1 mg/ml",[2],45.7%
